Data from ChEMBL document CHEMBL1122794, “[(Arylcarbonyl)oxy]propanolamines. 1. Novel beta-blockers with ultrashort duration of action” (J Med Chem, 1984).

What was measured:
[1] = T1/2 in canine blood; assay type: ADME, […], Canis lupus familiaris; settings: dog
How it was run: (§1)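 1 mL of solution containing 50 µg of compound was added to 1 mL of dog or human whole blood, or to 1 mL of 33% (w/v) canine liver homogenate. They were assayed by HPLC on a phenyl column with 60% acetonitrile/40% 0.05 M sodium phosphate (pH 6.6) and UV detection. Half-life was read graphically from concentration versus time.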

[2] = t1/2 in canine liver; assay type: ADME, Canis lupus familiaris; settings: dog
Adrenergic receptor beta [3] = target: T1, Adrenergic receptor beta (Homo sapiens, UniProt P08588+P07550+P13945); assay: In Vitro inhibition of the beta adrenergic receptor in guinea pig atria; assay type: tissue-based, Cavia porcellus; settings: target entry is the homologue from another species
Adrenergic receptor beta [4] = target: T1, Adrenergic receptor beta; assay: In vitro blocking of beta adrenergic receptor in guinea pig trachea; assay type: tissue-based, Cavia porcellus; settings: target entry is the homologue from another species
Canis familiaris [5] = species: Canis familiaris; assay: Time taken for 80% recovery at a dose of 172 microg (3-h infusion period); assay type: functional, organism-based; settings: Canis lupus familiaris
[6] = (§2) Selectivity determined by expression 10[pA2(atria) - pA2 (trachea)] in guinea pig; assay type: functional, Cavia porcellus
How it was run: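 Selectivity index calculated as 10^[pA2(atria) − pA2(trachea)] from pA2 values measured in isolated guinea pig atria and trachea. A minus sign denotes β2 selectivity.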

Canis familiaris [7] = species: Canis familiaris; assay: Time taken for 80% recovery at a dose of 28 microg (3-h infusion period); assay type: functional, organism-based; settings: Canis lupus familiaris
[8] = as §2; assay type: functional, Cavia porcellus; remark: listed apart in the source
[9] = Time in which 1/2 of the initial amount disappeared in human blood.; assay type: ADME, organism-based; how it was run: as §1
Adrenergic receptor beta [10] = target: T1, Adrenergic receptor beta; assay: In vitro beta adrenergic receptor blocking in guinea pig trachea; assay type: tissue-based, Cavia porcellus; settings: target entry is the homologue from another species
Canis familiaris [11] = species: Canis familiaris; assay: Percent inhibition of isoproterenol induced tachycardia at a dose of 1.1 microg (3-h infusion period); assay type: functional, Canis lupus familiaris
Canis familiaris [12] = species: Canis familiaris; assay: Time taken for 80% recovery at a dose of 1.1 microg (3-h infusion period); assay type: functional, organism-based; settings: Canis lupus familiaris
Canis familiaris [13] = species: Canis familiaris; assay: Time taken for 80% recovery at a dose of 25 microg (3-h infusion period); assay type: functional, organism-based; settings: Canis lupus familiaris
[14] = Stability at pH 7.4 and 37 degree Celsius (after 18 h); assay type: physicochemical; settings: buffer
How it was run: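 Chemical stability was tested in pH 7.4 buffer at 37 °C. The percentage of parent compound remaining after 18 h of incubation was recorded.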

[15] = Time in which 1/2 of the initial amount disappeared in canine liver(106); assay type: ADME, […], Canis lupus familiaris; settings: dog; how it was run: as §1
Canis familiaris [16] = species: Canis familiaris; assay: Time taken for 80% recovery at a dose of 106 microg (3-h infusion period); assay type: functional, organism-based; settings: Canis lupus familiaris
Canis familiaris [17] = species: Canis familiaris; assay: Percent inhibition of isoproterenol induced tachycardia at a dose of 23 microg (3-h infusion period); assay type: functional, Canis lupus familiaris
Canis familiaris [18] = species: Canis familiaris; assay: Time taken for 80% recovery at a dose of 23 microg (3-h infusion period); assay type: functional, organism-based; settings: Canis lupus familiaris
Canis familiaris [19] = species: Canis familiaris; assay: Percent inhibition of isoproterenol induced tachycardia at a dose of 3.3 microg (3-h infusion period); assay type: functional, Canis lupus familiaris
Canis familiaris [20] = species: Canis familiaris; assay: Time taken for 80% recovery at a dose of 3.3 microg (3-h infusion period); assay type: functional, organism-based; settings: Canis lupus familiaris
Canis familiaris [21] = species: Canis familiaris; assay: Percent inhibition of isoproterenol induced tachycardia at a dose of 7 microg (3-h infusion period); assay type: functional, Canis lupus familiaris
Canis familiaris [22] = species: Canis familiaris; assay: Time taken for 80% recovery at a dose of 7 microg (3-h infusion period); assay type: functional, organism-based; settings: Canis lupus familiaris
How it was run: (§3)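 After the infusion ended, the time to 80% recovery of the blockade was recorded as duration of action. The listed dose is the average amount infused per minute over the 3-h period, in µg/(kg min).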

Canis familiaris [23] = species: Canis familiaris; assay: Percent inhibition of isoproterenol induced tachycardia at a dose of 8 microg (3-h infusion period); assay type: functional, Canis lupus familiaris
Canis familiaris [24] = species: Canis familiaris; assay: Time taken for 80% recovery at a dose of 8 microg (3-h infusion period); assay type: functional, organism-based; settings: Canis lupus familiaris; how it was run: as §3
Canis familiaris [25] = species: Canis familiaris; assay: Time taken for 80% recovery at a dose of 59 microg (3-h infusion period); assay type: functional, organism-based; settings: Canis lupus familiaris; how it was run: as §3
Canis familiaris [26] = species: Canis familiaris; assay: Time taken for 80% recovery at a dose of 18 microg (3-h infusion period); assay type: functional, organism-based; settings: Canis lupus familiaris
Canis familiaris [27] = species: Canis familiaris; assay: Percent inhibition of isoproterenol induced tachycardia at a dose of 10 microg (3-h infusion period); assay type: functional, Canis lupus familiaris
Canis familiaris [28] = species: Canis familiaris; assay: Time taken for 80% recovery at a dose of 10 microg (3-h infusion period); assay type: functional, organism-based; settings: Canis lupus familiaris

Row | Compound | half-life [1] [min] | half-life [2] [min] | pA2 (Adrenergic receptor beta [3]) | pA2 (Adrenergic receptor beta [4]) | Selectivity [8] | other results
1 | CCCOc1ccccc1C(=O)OCC(O)CNC(C)C (stereo unspecified) |  |  | 6.6 | 7.1 |  | Recovery time (Canis familiaris [5]): > 60 min; Selectivity [6]: -3.5
2 | CC(C)(C)NCC(O)COC(=O)c1ccc2c(c1)OCO2 (stereo unspecified) |  |  | 6.9 |  |  | Recovery time (Canis familiaris [7]): > 60 min
3 | Cc1ccc(C(=O)OCC(O)CNC(C)C)cc1 (stereo unspecified) | 67 | 10.4 | 6.8 | 6.8 | 1 | half-life [9]: 6 min
4 | CC(C)(CNC(=O)N1CCOCC1)NCC(O)COC(=O)c1ccccc1F (stereo unspecified) |  |  | 8.5 |  | 2 | pA2 (Adrenergic receptor beta [10]): 8.2; Inhibition (Canis familiaris [11]): 81%; Recovery time (Canis familiaris [12]): > 60 min
5 | CCC(C)(C)NCC(O)COC(=O)c1ccccc1F (stereo unspecified) | 6 | 12 | 6.7 | 7.7 | -5 | 
6 | CC(C)NCC(O)COC(=O)c1ccc(O)cc1 (stereo unspecified) |  |  | 6.8 | 7.2 | -2.5 | Recovery time (Canis familiaris [13]): > 45 min
7 | Cc1ccccc1C(=O)OCC(O)CNC(C)(C)C (stereo unspecified) | > 180 | > 180 | 7.3 | 7.9 | -4 | remaining at 18 h [14]: 100%; half-life [9]: > 180 min
8 | CC(C)NCC(O)COC(=O)c1ccccc1F (stereo unspecified) | 7 |  |  | 7.1 |  | remaining at 18 h [14]: 83%; half-life [15]: 4 min; half-life [9]: 1.7 min; Recovery time (Canis familiaris [16]): 25 min
9 | CC(C)(C)NCC(O)COC(=O)c1ccc([N+](=O)[O-])cc1Cl (stereo unspecified) |  |  | 6.6 | 6.5 | 1 | Inhibition (Canis familiaris [17]): 85%; Recovery time (Canis familiaris [18]): > 60 min
10 | CC(C)C(=O)NCC(C)(C)NCC(O)COC(=O)c1ccccc1F (stereo unspecified) | 20 | 3.5 |  |  |  | Inhibition (Canis familiaris [19]): 62%; Recovery time (Canis familiaris [20]): 22 min
11 | CC(C)(C)NCC(O)COC(=O)C(c1ccccc1)c1ccccc1 (stereo unspecified) | > 180 |  | < 5.5 |  |  | half-life [9]: 120 min
12 | COc1ccc(CCNCC(O)COC(=O)c2ccc(F)cc2)cc1OC (stereo unspecified) |  |  | 7 | 6.7 | 2 | Recovery time (Canis familiaris [25]): > 60 min
13 | CC(C)(C)NCC(O)COC(=O)c1ccccc1Cl (stereo unspecified) | 31 | 72 |  |  |  | remaining at 18 h [14]: 98%; half-life [9]: 6 min; Recovery time (Canis familiaris [26]): > 35 min
14 | CC(C)(CNC(=O)Cc1ccccc1)NCC(O)COC(=O)c1ccccc1F (stereo unspecified) | 6 | 25 | 7.4 | 8.1 | -5 | Inhibition (Canis familiaris [27]): 68%; Recovery time (Canis familiaris [28]): 19 min

Second part, led by results:

Row | half-life [1] [min] | half-life [2] [min] | pA2 (Adrenergic receptor beta [3]) | pA2 (Adrenergic receptor beta [4]) | Compound | Selectivity [8] | other results
15 | 74 | > 180 | 6.8 |  | CC(C)(C)NCC(O)COC(=O)c1cccc([N+](=O)[O-])c1 (stereo unspecified) |  | 
16 | 12 | 5 | 6.5 | 8.1 | CNC(=O)NCC(C)(C)NCC(O)COC(=O)c1ccccc1F (stereo unspecified) | -39 | 
17 | > 180 | > 180 | 6.4 | 6.8 | CC(C)NCC(O)COC(=O)c1cccc(N)c1 (stereo unspecified) | -2.5 | Inhibition (Canis familiaris [21]): 80%; Recovery time (Canis familiaris [22]): > 60 min
18 |  |  | 7.7 | 7.2 | CC(C)(CNC(=O)C1CCCCC1)NCC(O)COC(=O)c1ccccc1F (stereo unspecified) | 3 | Inhibition (Canis familiaris [23]): 61%; Recovery time (Canis familiaris [24]): 12 min
19 |  |  | 7.8 | 7.5 | COc1ccc(CCNCC(O)COC(=O)c2ccccc2Cl)cc1OC (stereo unspecified) | 2 | remaining at 18 h [14]: 59%
20 | > 180 | > 180 | 6.8 | 7.4 | CC(C)(C)NCC(O)COC(=O)c1cccc2ccccc12 (stereo unspecified) | -4 | 
